Where only a bound is given, the exact number is not on record here.

The test system of one series is RAW264.7. Briefly: Inhibition of LPS-induced nitric oxide production in mouse RAW264.7 cells after 24 hrs by Griess assay. Format: functional, cell-based. The following applies: RAW264.7, 24 h.
For orientation: IC50 means the concentration needed to halve the response being measured. A lower IC50 goes with inhibition by little substance. As for `C=C(C(=O)O)[C@@H]1CC=C2[C@H](O)CC[C@H](C)[C@@]2(C)C1`, the IC50 stood at 18.9 µM.

Turning to `C=C(C(=O)O)[C@@H]1C[C@@H]2O[C@@]23CCC[C@H](C)[C@@]3(C)C1`, the IC50 was 10.8 µM.

Molecule `C[C@@H]1C[C@H]2[C@@H]3CCC4=CC(=O)C=C[C@]4(C)[C@@]3(F)[C@@H](O)C[C@]2(C)[C@@]1(O)C(=O)CO` [DEXAMETHASONE] registered an IC50 of 10.7 µM.

For a further series, the system named is DU-145. Briefly: Cytotoxicity against human DU145 cells by MTT assay. Format: functional, cell-based.
Details: not given
In short, it runs like this: (§1)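 MTT-based growth inhibition of HCT116 and DU145 cells following an established protocol, with taxol as positive control.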
(Tetrazolium assays rely on reduction of a dye to a coloured formazan, in cell work by metabolically active cells.)
Molecule `C=C(C(=O)O)[C@H]1C[C@@]23O[C@@]2(C)CCC[C@]3(C)C[C@@H]1OC(C)=O` displayed an IC50 greater than 50 µM.

With `C=C(C(=O)O)[C@@H]1CC=C2[C@H](O)CC[C@H](C)[C@@]2(C)C1`, the IC50 was greater than 50 µM.

`C=C(C(=O)O)[C@@H]1C[C@@H]2O[C@@]23CCC[C@H](C)[C@@]3(C)C1` returned an IC50 greater than 50 µM.

Another series deals with HCT-116. Briefly: Cytotoxicity against human HCT116 cells by MTT assay.
Details: not given
Type of series: functional, cell-based. The gist of the method:
as §1
`C=C(C(=O)O)[C@H]1C[C@@]23O[C@@]2(C)CCC[C@]3(C)C[C@@H]1OC(C)=O`: the IC50 is greater than 50 µM.

For `C=C(C(=O)O)[C@@H]1CC=C2[C@H](O)CC[C@H](C)[C@@]2(C)C1`, the IC50 was greater than 50 µM.

Molecule `C=C(C(=O)O)[C@@H]1C[C@@H]2O[C@@]23CCC[C@H](C)[C@@]3(C)C1` gave a half-inhibitory concentration (IC50) greater than 50 µM.

The test system of a further series is RAW264.7. Briefly: Cytotoxicity against mouse RAW264.7 cells assessed as effect on cell viability at 50 uM by MTT assay. Type of series: cell-based. The settings on record: raw264.7, 50 µM.
Regarding `C=C(C(=O)O)[C@H]1C[C@@]23O[C@@]2(C)CCC[C@]3(C)C[C@@H]1OC(C)=O`, the Activity entry is listed as “Non-Toxic”.

As to `C=C(C(=O)O)[C@@H]1CC=C2[C@H](O)CC[C@H](C)[C@@]2(C)C1`, the Activity entry is “Non-Toxic”.

`C=C(C(=O)O)[C@@H]1C[C@@H]2O[C@@]23CCC[C@H](C)[C@@]3(C)C1`: the Activity result was “Non-Toxic”.
